We go through seven molecules from PMC5091360 (Science Advances, 2016).

One data set concerns PDGFR-β. Particulars: such as in the case of sunitinib and PDGFR-β; cited from earlier work.
For data set [1], the system named is IgD2 domain from human VEGFR-3. Description: phage PCAIWF binding to recombinant VEGFR-3 IgD2. Particulars: peptide 100 μg/ml; FLISA, duplicate wells.
Data set [2] has as its system IgD2-3 domains from human VEGFR-3. Put plainly: phage PCAIWF binding to recombinant VEGFR-3 IgD2-3. Particulars: peptide 100 μg/ml; FLISA, duplicate wells.
The test system of data set [3] is ERK1/2 pathway in lymphatic endothelial cells (LECs). Description: ERK1/2 phosphorylation in lymphatic endothelial cells. The format is cell-based, human. As to conditions: 10 min, 37°C. In short, it runs like this:
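Human dermal lymphatic microvascular endothelial cells were cultured overnight in EBM2 with 2% FBS, then starved 18 h in EBM2 with 0.2% BSA. They were stimulated with VEGF-A, VEGF-C or FGF-1, with or without test peptide or scrambled peptide (30 μg/ml). Lysates were immunoblotted for total and phospho-ERK1/2 using infrared-dye secondaries, and the phospho/total intensity ratio was taken. Two experiments were run; ANOVA with Tukey.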

The next data set relates to HUVECs. Description: endothelial tube formation in Matrigel. The format is cell-based, human. Particulars: peptide 500 μg/ml in Matrigel. An outline of the steps: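 HUVECs (1.5 × 10^4 per well) plated on Matrigel containing 1% DMSO, with or without peptide (500 μg/ml) in the gel. Cells kept in RPMI 1640 with VEGF-A (30 ng/ml) or VEGF-C (100 ng/ml). Tubes counted per field at 4× by bright-field microscopy. Triplicate wells; two independent experiments; Student's t test.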

The test system of another data set is human VEGFR-1. Description: FLISA binding assay, NRP-1 to VEGFR-1. Particulars: human NRP-1, FLISA. In short, it runs like this: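 Human VEGFR-1 extracellular domain coated at 200 ng per well in PBS overnight at 4°C, then blocked with Odyssey blocking buffer. Wells incubated with NRP-1 or NRP-2 in PBS with 10% (v/v) DMSO and 10% blocking buffer, with or without peptide (100 μg/ml). Bound NRP detected with goat anti-NRP-1 or anti-NRP-2 serum (1:100), then IRDye 680LT anti-goat, by infrared scanning. Duplicate wells; ANOVA with Tukey.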

Data set [4] has as its target VEGFR-1. Particulars: read-out: Kd, NRP-1 to VEGFR-1; cited from earlier work.
Another data set concerns mouse VEGFR-3. Description: phage binding assay, immobilized mouse VEGFR-3. Particulars: 10^8 TU in 50 μl PBS, 2 hours, room temperature; control insertless phage Fd; colony count or phage-FLISA; triplicate plating.
The subject of another data set is human VEGFR-3. Put plainly: phage binding assay, immobilized human VEGFR-3. As to conditions: 10^8 TU in 50 μl PBS, 2 hours, room temperature; control insertless phage Fd; colony count or phage-FLISA; triplicate plating.
The subject of data set [5] is VEGFR-1. Put plainly: phage binding assay, immobilized VEGFR-1. As to conditions: 10^8 TU in 50 μl PBS, 2 hours, room temperature; triplicate plating.
For the next data set, the system named is VEGFR-2. Description: phage binding assay, immobilized VEGFR-2. Particulars: 10^8 TU in 50 μl PBS, 2 hours, room temperature; triplicate plating.
The next data set deals with NRP-1. Put plainly: phage binding assay, immobilized NRP-1. Particulars: 10^8 TU in 50 μl PBS, 2 hours, room temperature; triplicate plating.
In the next data set the test system is NRP-2. Put plainly: phage binding assay, immobilized NRP-2. Particulars: 10^8 TU in 50 μl PBS, 2 hours, room temperature; triplicate plating.
The conditions of data set [6]: clinical studies; cited from earlier work.
A further data set has as its system VEGF family. Particulars: cited from earlier work.
In data set [7] the target is T1, VEGFR-3 (Mus musculus, UniProt P35917).
T1 sequence (P35917 25-770): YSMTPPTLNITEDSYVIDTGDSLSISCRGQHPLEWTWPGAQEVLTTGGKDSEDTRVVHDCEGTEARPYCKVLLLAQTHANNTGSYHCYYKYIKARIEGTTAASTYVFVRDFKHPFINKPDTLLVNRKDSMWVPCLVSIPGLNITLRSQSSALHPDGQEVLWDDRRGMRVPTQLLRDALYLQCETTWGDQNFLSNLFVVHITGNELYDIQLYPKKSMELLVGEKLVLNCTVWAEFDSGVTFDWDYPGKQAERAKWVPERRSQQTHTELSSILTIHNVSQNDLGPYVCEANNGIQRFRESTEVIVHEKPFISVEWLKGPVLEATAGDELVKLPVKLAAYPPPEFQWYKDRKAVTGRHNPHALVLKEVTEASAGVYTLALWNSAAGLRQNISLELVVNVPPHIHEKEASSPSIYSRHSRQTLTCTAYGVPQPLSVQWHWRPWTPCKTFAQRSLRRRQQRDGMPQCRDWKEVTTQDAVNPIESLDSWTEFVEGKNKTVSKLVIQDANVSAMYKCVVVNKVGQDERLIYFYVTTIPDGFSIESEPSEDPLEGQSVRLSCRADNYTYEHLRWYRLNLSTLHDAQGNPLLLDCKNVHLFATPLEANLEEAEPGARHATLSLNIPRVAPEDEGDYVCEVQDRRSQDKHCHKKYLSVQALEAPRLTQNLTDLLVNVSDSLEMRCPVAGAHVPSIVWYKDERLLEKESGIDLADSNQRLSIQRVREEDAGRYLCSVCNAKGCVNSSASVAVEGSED
Description: competition assay, binding of phage PCAIWF to immobilized VEGFR-3. As to conditions: VEGF-A or VEGF-C (10 ng/ml); triplicate plating.

Data set [8] has as its target T1, VEGFR-3. Description: competition assay, binding of phage WVCSGG to immobilized VEGFR-3. As to conditions: VEGF-C or VEGF-A in competition.
Data set [9] deals with IgD2 domain from human VEGFR-3. Description: VEGF-C binding to recombinant VEGFR-3 IgD2. Particulars: FLISA, no peptide, duplicate wells.
In data set [10] the test system is IgD2-3 domains from human VEGFR-3. Description: VEGF-C binding to recombinant VEGFR-3 IgD2-3. Particulars: FLISA, no peptide, duplicate wells.
For a further data set, the target named is T2, rat NRP-2 (rat, UniProt O35276).
T2 sequence: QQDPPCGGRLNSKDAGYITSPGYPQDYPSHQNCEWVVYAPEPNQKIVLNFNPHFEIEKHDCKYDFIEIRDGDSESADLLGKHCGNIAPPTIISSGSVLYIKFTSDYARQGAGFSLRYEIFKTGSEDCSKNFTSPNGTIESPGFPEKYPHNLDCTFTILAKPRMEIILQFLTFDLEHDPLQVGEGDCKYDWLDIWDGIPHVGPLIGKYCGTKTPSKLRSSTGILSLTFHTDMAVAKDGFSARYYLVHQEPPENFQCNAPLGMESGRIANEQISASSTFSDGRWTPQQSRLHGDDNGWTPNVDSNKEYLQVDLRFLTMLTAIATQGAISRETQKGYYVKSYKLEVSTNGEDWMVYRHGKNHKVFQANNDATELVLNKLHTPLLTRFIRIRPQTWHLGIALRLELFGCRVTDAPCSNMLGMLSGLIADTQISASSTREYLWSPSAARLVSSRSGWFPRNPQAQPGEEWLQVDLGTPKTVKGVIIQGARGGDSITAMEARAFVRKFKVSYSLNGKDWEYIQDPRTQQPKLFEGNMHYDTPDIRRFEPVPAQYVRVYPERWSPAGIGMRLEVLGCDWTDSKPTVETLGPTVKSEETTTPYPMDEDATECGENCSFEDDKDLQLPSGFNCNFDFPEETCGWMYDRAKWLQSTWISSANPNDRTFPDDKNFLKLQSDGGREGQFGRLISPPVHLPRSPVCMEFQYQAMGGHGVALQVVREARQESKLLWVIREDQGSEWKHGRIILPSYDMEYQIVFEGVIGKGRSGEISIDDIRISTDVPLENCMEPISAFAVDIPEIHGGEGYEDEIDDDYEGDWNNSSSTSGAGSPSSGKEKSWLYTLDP
Description: ELISA.

Take `CCN(CC)CCNC(=O)c1c(C)[nH]c(/C=C2\C(=O)Nc3ccc(F)cc32)c1C` [sunitinib]: the side effects entry in the data set on PDGFR-β was “cardiotoxicity”.
Turning to IFCAPW, the “inhibition of phage PCAIWF binding to IgD2 by synthetic peptide” value in data set [1] is “not by the control peptide”. Also, the “inhibition of phage PCAIWF binding to IgD2-3 by synthetic peptide” value in data set [2] is “not by the control peptide”. Further, in data set [3] (FGF-1 100 ng/ml, peptide 30 μg/ml), the “effect on FGF-1 induced phosphorylation of ERK1/2” value was “no effect on this downstream signaling event”. The “effect on VEGF-A induced phosphorylation of ERK1/2” value in data set [3] (VEGF-A 100 ng/ml, peptide 30 μg/ml) was “no effect on this downstream signaling event”. The “effect on VEGF-C induced phosphorylation of ERK1/2” value in [3] (VEGF-C 100 ng/ml, peptide 30 μg/ml) is on record as “no effect on this downstream signaling event”. Further, in the data set with HUVECs (VEGF-A 30 ng/ml), the “inhibition of tube formation, VEGF-A stimulated (in words)” value is given as “not by the control scramble peptide”. Besides, the “inhibition of tube formation, VEGF-C stimulated (in words)” value with HUVECs (VEGF-C 100 ng/ml) is “not by the control scramble peptide”.
Turning to “NRP-1: neuropilin-1, co-receptor for VEGF”, in the data set on human VEGFR-1, the “NRP-1 binding to VEGFR-1” value is recorded as “strong interaction”. Besides, at VEGFR-1 [4], the Kd was around 1.8 nM.
PCAIWF [phage PCAIWF]: the “phage binding to mouse VEGFR-3” value with mouse VEGFR-3 was “both phages bound to mouse and human VEGFR-3”. Moreover, the “phage binding to human VEGFR-3” value in the data set on human VEGFR-3 is “both phages bound to mouse and human VEGFR-3”. In the data set on VEGFR-1 [5], the “phage binding to VEGFR-1” value was “not to the other receptors, VEGFR-1 and VEGFR-2”. Moreover, the “phage binding to VEGFR-2” value with VEGFR-2 was “not to the other receptors, VEGFR-1 and VEGFR-2”. Also, the “phage binding to NRP-1” value with NRP-1 was “not to the other receptors, VEGFR-1 and VEGFR-2 (Fig. 1, C and D), including the two other non-RTKs, NRP-1 and NRP-2”. The “phage binding to NRP-2” value in the data set with NRP-2 was “not to the other receptors, VEGFR-1 and VEGFR-2 (Fig. 1, C and D), including the two other non-RTKs, NRP-1 and NRP-2”.
“aflibercept: ligand-binding domain of VEGFR-1 fused to an Ig constant region”: the “clinical efficacy in ophthalmology” value in [6] was “better efficacy compared to bevacizumab and ranibizumab”. In addition, the “VEGF family members targeted” value in the data set on VEGF family was “will target multiple members of the VEGF family (VEGF-A, VEGF-B, and PlGF) but will miss others (VEGF-C and VEGF-D)”.

B1: VEGF-C: VEGF family member, recombinant human ligand (protein)
chain: AHYNTEILKSIDNEWRKTQCMPREVCIDVGKEFGVATNTFFKPPCVSVYRCGGCCNSEGLQCMNTSTSYLSKTLFEITVPLSQGPKPVTISFANHTSCRCMSKLDVYRQVHSIIRR
As to B1, the “inhibition of phage PCAIWF binding to VEGFR-3 by growth factor” value with VEGFR-3 [7] was “Only VEGF-C prevents the binding of phage PCAIWF to the receptor (Fig. 2A) in a dose-dependent manner”. Also, the “inhibition of phage WVCSGG binding to VEGFR-3 by growth factor” value in the data set with VEGFR-3 [8] was “binding of phage WVCSGG to VEGFR-3 is also inhibited by VEGF-C”. In data set [9], the “VEGF-C binding to IgD2” value is listed as “binds to both recombinant ligand-binding domains IgD2”. Further, in data set [10], the “VEGF-C binding to IgD2-3” value was “binds to both recombinant ligand-binding domains IgD2 (Fig. 2F) and IgD2-3”. Further, the “phosphorylation of ERK1/2 upon growth factor stimulation” value in data set [3] (growth factor 100 ng/ml, 1% DMSO, heparin 10 U/ml) is “phosphorylation of ERK1/2 increases”.

B2: human VEGFR-1 extracellular domain (Fc fusion) (Fc fusion)
chain: SKLKDPELSLKGTQHIMQAGQTLHLQCRGEAAHKWSLPEMVSKESERLSITKSACGRNGKQFCSTLTLNTAQANHTGFYSCKYLAVPTSKKKETESAIYIFISDTGRPFVEMYSEIPEIIHMTEGRELVIPCRVTSPNITVTLKKFPLDTLIPDGKRIIWDSRKGFIISNATYKEIGLLTCEATVNGHLYKTNYLTHRQTNTIIDVQISTPRPVKLLRGHTLVLNCTATTPLNTRVQMTWSYPDEKNKRASVRRRIDQSNSHANIFYSVLTIDKMQNKDKGLYTCRVRSGPSFKSVNTSVHIYDKAFITVKHRKQQVLETVAGKRSYRLSMKVKAFPSPEVVWLKDGLPATEKSARYLTRGYSLIIKDVTEEDAGNYTILLSIKQSNVFKNLTATLIVNVKPQIYEKAVSSFPDPALYPLGSRQILTCTAYGIPQPTIKWFWHPCNHNHSEARCDFCSNNEESFILDADSNMGNRIESITQRMAIIEGKNKMASTLVVADSRISGIYICIASNKVGTVGRNISFYITDVPNGFHVNLEKMPTEGEDLKLSCTVNKFLYRDVTWILLRTVNNRTMHYSISKQKMAITKEHSITLNLTIMNVSLQDSGTYACRARNVYTGEEILQKKEITIRDQEAPYLLRNLSDHTVAISSSTTLDCHANGVPEPQITWFKNNHKIQQEPGIILGPGSSTLFIERVTEEDEGVYHCKATNQKGSVESSAYLTVQGTSDKSNLE
Turning to B2, in the data set with rat NRP-2, the binding result was “binds”.
